Source: ChEMBL document CHEMBL1145303, “The development of novel C-2, C-8, and N-9 trisubstituted purines as inhibitors of TNF-alpha production” (Bioorg Med Chem Lett, 2006)

Legend:
THP-1 = assay: Inhibition of LPS-stimulated TNFalpha production in THP1 cells; assay type: functional, cell-based; conditions: Homo sapiens
Summary of the method: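 Human monocytic THP-1 cells, 2.0 · 10⁵/well, cultured in duplicate, preincubated 15 min with or without a range of inhibitor concentrations. TNF-α release then stimulated with LPS at 2 µg/ml. Secreted TNF-α measured by ELISA 4 h after stimulation. Cell viability after the 4 h incubation checked by MTS assay.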

[1] = Metabolic stability in Sprague-Dawley rat liver microsomes assessed as percent loss after 4 hrs; assay type: ADME, Microsome; conditions: hepatocytes, in the assay text read “hepatocytes” for “liver microsomes”, read-out: Activity
Summary of the method: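 Plated Sprague–Dawley rat hepatocytes, not microsomes, with matrigel blank plates. Test compound incubated at 37 °C in triplicate, sampled at 0, 2 and 4 h. Samples pooled after incubation into a multi-compound set, internal standard added, reverse-phase LC/MS/MS. The compound/internal-standard area ratio at 4 h divided by the 0 h ratio gives percent loss.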

[2] = Bioavailability in rat; assay type: ADME, organism-based; conditions: in vivo
[3] = Half life in rat; assay type: ADME, organism-based; conditions: in vivo

SMILES | IC50 (THP-1) | also measured
CCn1c(Nc2ccccc2OC)nc2cnc(Oc3c(F)cccc3F)nc21 | 2050 nM | 
CCn1c(Nc2ccc(C)cc2Cl)nc2cnc(Oc3c(F)cccc3F)nc21 | 273 nM | 
CCn1c(Nc2ccccc2O)nc2cnc(Oc3c(F)cccc3F)nc21 | 906 nM | 
CC(C)n1c(Nc2ccccc2Cl)nc2cnc(Nc3c(F)cccc3F)nc21 | 630 nM | 
CCn1c(C(=O)c2ccccc2Cl)nc2cnc(Oc3c(F)cccc3F)nc21 | 4 nM | metabolised at 4 h [1]: 82%
Cn1c(NC(=O)c2ccccc2Cl)nc2cnc(NC3CCOCC3)nc21 | > 10000 nM | 
CCn1c(Sc2ccccc2Cl)nc2cnc(Oc3c(F)cccc3F)nc21 | 14 nM | metabolised at 4 h [1]: 75%
CCn1c(Nc2ccccc2C)nc2cnc(Oc3c(F)cccc3F)nc21 | 48 nM | metabolised at 4 h [1]: 56%; bioavailability [2]: 9%; half-life [3]: 1.5 h
Cn1c(Nc2ccccc2Cl)nc2cnc(Nc3c(F)cccc3F)nc21 | 1540 nM | 
CCn1c([S+]([O-])c2ccccc2Cl)nc2cnc(Oc3c(F)cccc3F)nc21 (configuration not stated) | > 1000 nM | 
Cn1c(Nc2ccccc2Cl)nc2cnc(Nc3ccc(F)cc3F)nc21 | 6560 nM | 
CCn1c(Nc2cccc(Cl)c2Cl)nc2cnc(Oc3c(F)cccc3F)nc21 | 300 nM | 
CCn1c(C(=O)c2ccccc2F)nc2cnc(Oc3c(F)cccc3F)nc21 | 207 nM | 
CCn1c(Nc2ccccc2N)nc2cnc(Oc3c(F)cccc3F)nc21 | 473 nM | 
Cn1c(Nc2ccccc2Cl)nc2cnc(NC3CCOCC3)nc21 | 6580 nM | 
C[C@H](Nc1ncc2nc(NCc3ccccc3Cl)n(C)c2n1)C(C)(C)O | > 10000 nM | 
CCn1c(Nc2ccccc2Cl)nc2cnc(Nc3ccccc3F)nc21 | 2110 nM | 

SMILES | IC50 (THP-1) | also measured
Cn1c(Nc2ccccc2Cl)nc2cnc(Nc3ccccc3F)nc21 | 10000 nM | 
CCn1c(C(O)c2ccccc2Cl)nc2cnc(Oc3c(F)cccc3F)nc21 (configuration not stated) | 169 nM | 
CC(C)n1c(C(=O)c2ccccc2Cl)nc2cnc(Oc3c(F)cccc3F)nc21 | 650 nM | 
CCn1c(Nc2c(Cl)cccc2Cl)nc2cnc(Oc3c(F)cccc3F)nc21 | 100 nM | 
C[C@H](Nc1ncc2nc(NCCc3ccccc3Cl)n(C)c2n1)C(C)(C)O | > 10000 nM | 
CCn1c(Oc2ccccc2Cl)nc2cnc(Oc3c(F)cccc3F)nc21 | 86 nM | 
CCn1c(Nc2ccccc2F)nc2cnc(Oc3c(F)cccc3F)nc21 | 35 nM | metabolised at 4 h [1]: 65%
CC(C)n1c(Nc2ccccc2F)nc2cnc(Oc3c(F)cccc3F)nc21 | 4 nM | metabolised at 4 h [1]: 61%; bioavailability [2]: 9%; half-life [3]: 1.5 h
CCn1c(Nc2ccccc2Cl)nc2cnc(Oc3c(F)cccc3F)nc21 | 69 nM | 
CC(C)(C)n1c(Nc2ccccc2Cl)nc2cnc(Nc3c(F)cccc3F)nc21 | > 1000 nM | 
CCCCn1c(Nc2ccccc2Cl)nc2cnc(Nc3c(F)cccc3F)nc21 | 798 nM | 
Fc1cccc(F)c1Nc1ncc2nc(Nc3ccccc3Cl)n(C3CC3)c2n1 | > 1000 nM | 
CCn1c(Nc2ccc(F)cc2Cl)nc2cnc(Oc3c(F)cccc3F)nc21 | 237 nM | 
CCn1c(Nc2ccccc2Cl)nc2cnc(Nc3c(F)cccc3F)nc21 | 542 nM | 
C[C@H](Nc1ncc2nc(Nc3ccccc3Cl)n(C)c2n1)C(C)(C)O | 3170 nM | 
O=c1ncn2nc(Sc3ccc(F)cc3F)ccc2c1-c1c(Cl)cccc1Cl [NEFLAMAPIMOD] | 56 nM | 
